Compound activity: PubChem, The Scripps Research Institute Molecular Screening Center
LEDGF integ inh: blocks HIV-1 LEDGF/p75-dependent DNA integration. TR-FRET IN-LEDGF/p75 DNA integration, Eu/Cy5. actives 0.64% (n = 370,000). inhibition, % at 3.7 µM. AID 743269;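 active = inhibition above the screen-wide mean plus 3 SD, cut at about 13% in these data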;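 note: signal is the Cy5 over europium emission ratio at 671 and 618 nm; 0% = plate median of compound wells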
Tn7 DDE FP: inhibitors of Tn7 peptide binding to human fibrin DD(E); inhibition, % at 8.3 µM; actives 0.13% (n = 370,000); FP displacement of FITC-Tn7 peptide from fibrin DD(E); 0% = median of compound wells per plate; P02675; AID 720508;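 active = inhibition above the mean of compounds falling within the control limits plus 3 SD of them, cut at about 14% in these data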;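 note: 0% = plate median of compound wells and 100% = 10 µM Aha-Tn7 peptide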
Target sequence (P02675 whole entry, looked up): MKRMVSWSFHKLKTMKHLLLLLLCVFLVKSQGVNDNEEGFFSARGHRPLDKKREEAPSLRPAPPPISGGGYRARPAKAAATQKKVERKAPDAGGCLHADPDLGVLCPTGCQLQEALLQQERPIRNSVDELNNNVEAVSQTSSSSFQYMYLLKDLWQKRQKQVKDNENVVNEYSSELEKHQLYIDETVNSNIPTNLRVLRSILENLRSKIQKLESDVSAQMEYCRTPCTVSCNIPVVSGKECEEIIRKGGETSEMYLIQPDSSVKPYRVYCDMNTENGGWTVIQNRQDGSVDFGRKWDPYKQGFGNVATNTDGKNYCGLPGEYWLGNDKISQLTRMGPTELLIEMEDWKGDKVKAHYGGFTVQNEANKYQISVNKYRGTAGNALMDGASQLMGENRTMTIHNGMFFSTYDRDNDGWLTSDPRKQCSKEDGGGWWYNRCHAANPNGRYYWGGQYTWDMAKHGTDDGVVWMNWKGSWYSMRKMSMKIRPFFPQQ
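Test system – human fibrin DD(E) · Times – 10 min preincubation, 3 h with tracer, room temperature · Detection – fluorescence polarization of the labelled Tn7 tracer · Measure – percent inhibition normalized to high-control wells · Benchmarks – high control wells with 10 µM unlabelled Aha-Tn7 peptide (full inhibition) · Repeats – singlicate testing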
UHRF1 MBD2 ctr: blocks human UHRF1 binding to methylated DNA | AID 687016 | actives 0.75% (n = 370,000) | Q96T88 | inhibition, % at 4.4 µM | UHRF1 binding to methylated oligo, TR-FRET; in the data active = inhibition above about 21%;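 note: UHRF1 SRA domain binding a hemimethylated CpG hairpin DNA probe; 0% = median of test compound wells and 100% = reference inhibitor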
Tn6 DDE FP: disrupts Tn6 cyclic peptide binding to fibrin D-Dimer-E complex; P02675; Fibrin DD(E) TRITC-Tn6 fluorescence polarization displacement; inhibition, % at 8.3 µM; actives 0.21% (n = 370,000); AID 720509;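 active = inhibition above a per-campaign cutoff: mean of compounds within control limits plus 3 SD, cut at about 15% in these data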;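 note: 0% = median of all compound wells on the plate and 100% = blocking peptide control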
MBD2 inh: inhibitors of human MBD2 binding to methylated oligonucleotide. Q9UBB5. TR-FRET. inhibition, % at 4.4 µM. actives 0.31% (n = 370,000); in the data active = inhibition above about 13%
TDP2 absorb: blocks human TDP2 phosphodiesterase activity. actives 0.34% (n = 370,000). O95551. inhibition, % at 12.8 µM. AID 720702. recombinant TDP2, T5PNP hydrolysis, p-nitrophenol absorbance 415 nm;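 active = inhibition above the mean of all tested compounds plus 3 SD, set per campaign, cut at about 25% in these data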;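 note: 0% = DMSO with enzyme and 100% = buffer with substrate but no TDP2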
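test system = human TDP2 enzyme | input = TDP2 enzyme at 120 nM final | medium = 50 mM Tris-HCl pH 7.5 with Mg2+, KCl, DTT, BSA | also added = T5PNP substrate, 5 mM | times = 2 h at 37 °C | technique = epi absorbance | benchmarks = high control without enzyme, low control DMSO plus TDP2 | replication = each compound tested once, singlicate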
* = called active by the depositor. Only some compounds are listed: those with a hit (about 1.9% of all), similar ones and a draw of the others.

SMILES	LEDGF integ inh	Tn7 DDE FP	UHRF1 MBD2 ctr	Tn6 DDE FP	MBD2 inh	TDP2 absorb
COc1cc(-c2nnc(SCc3cc(=O)oc4cc(O)c(O)cc34)o2)cc(OC)c1OC	78.1*	-3.1	51.5*	-4.9	28.9*	1.3
N#Cc1ccc(Cn2ccc3ccc(-c4ccc5ccn(C(=O)C6CC6)c5c4)cc32)cc1	-3.0	7.8	-0.6	4.8	0.6	5.9
O=c1cc(OCc2ccccc2)cc[nH]1	23.8*	-3.5	-2.1	0.8	0.1	-0.2
O=S1(=O)c2ccc(N3CCCC3)cc2Oc2ccccc2CN1Cc1cn(Cc2cccc(F)c2)nn1	-3.0	-1.6	1.4	-3.1	1.6	0.3
CCc1c(-c2ccc(F)cc2F)ncn1CCc1ccccc1OC	3.7	3.7	16.1	-3.4	0.7	1.4
C=CC[C@@H](CC(=O)N(CCO)Cc1ccccc1)C(=O)N[C@@H](COC(=O)[C@@H](CC=C)Cc1ccc(F)cc1)Cc1ccccc1	-2.0	-10.6	-0.3	0.2	-3.4	-8.2
O=C(c1cccc(C(F)(F)F)c1)c1c[nH]c(C(=O)NCC2CCCO2)c1 (centres undefined)	1.4	-3.9	24.4*	0.3	2.5	4.4
COc1ccc(C2=Nc3ccccc3N(C(=O)c3cccnc3)C2C(=O)NC2CCCC2)cc1 (centres undefined)	-3.4	-0.1	22.6*	6.5	11.8	2.9
COc1ccc(CCNC(=O)C(NC(=O)OCc2ccccc2)C(C)C)cc1OC (centres undefined)	-2.8	-4.2	0.8	-5.3	0.8	-6.3
Cc1cccc(NC(=O)CN2C(=O)N/C(=C/c3ccc(C)o3)C2=O)c1	4.3	2.5	88.4*	-4.6	-1.0	9.0
Cc1ccc(C(=O)N2CCC(Oc3cccnc3)CC2)c(C)c1	4.9	-0.1	-1.0	-7.8	-0.3	2.6
CC(C)CNC1CS(=O)(=O)CC1O (centres undefined)	1.1	0.2	21.9*	-0.3	-0.8	-1.2
COc1cccc(-n2cc(CN(C)C(=O)C3CCC(=O)N(C4CC4)C3)cn2)c1 (centres undefined)	-1.1	-0.9	-1.1	-2.4	-1.0	-3.6
CC1(C)CC(=O)C2=C(C1)N1C(=C(C#N)C2c2ccc(Cl)cc2)N=C(N)c2ccccc21 (centres undefined)	-3.7	-1.0	-3.1	5.9	4.5	7.1
O=C(O)C1CSC(c2ccco2)N1 (centres undefined)	48.3*	-1.7	64.9*	-1.9	33.8*	-0.1
CCN(CC)c1ccc(C=NNC(=O)c2cc(-c3ccc(C)c(C)c3)n[nH]2)c(O)c1	-2.9	4.7	-1.8	6.6	1.4	6.7
Cc1cccc(NC(=O)CNC(=O)[C@H](CCc2ccccc2)NC(=O)[C@H]2O[C@@H](n3cnc4c(N)ncnc43)[C@H](O)[C@@H]2O)c1C	-3.3	-6.8	4.2	6.7	0.3	2.6
O=C(O)c1cc(O)c2c(c1)C(=O)c1cccc(O)c1C2=O	4.2	3.1	0.8	30.2*	-8.0	0.0
O=C(CSc1nc(-c2ccccc2Cl)ns1)c1ccc(Cl)cc1	2.2	5.8	32.0*	-4.7	3.3	4.3
Cc1occc1C(=O)N(Cc1nc(-c2ccccc2)no1)C(C)C	12.0	-3.0	23.9*	-5.8	4.8	-0.8
CC1(C)c2ccccc2N2CC(=O)NC21/C=C/c1ccco1 (centres undefined)	0.2	5.8	-3.0	7.4	-10.0	2.7
COC(=O)C1=C(C)N(Cc2cccc(C(F)(F)F)c2)C(=NCc2ccc(OC)cc2)NC1c1cccc(C(F)(F)F)c1 (centres undefined)	1.1	4.1	0.4	-4.5	5.8	-3.9
CC1(C)C(=O)C2(C(=O)NCc3ccccc3)CCC1C2 (centres undefined)	-0.2	-3.3	2.9	-0.6	-3.3	5.5
O=S(=O)(c1ccccc1)c1nc(-c2ccccc2Cl)oc1NCCCN1CCOCC1	-1.9	-9.4	39.6*	4.0	3.4	-7.2
Cc1cc(C)n(CCCNC(=O)CCNS(=O)(=O)c2ccccc2C(F)(F)F)n1	1.4	1.6	23.8*	4.2	-1.0	-2.1
SMILES	LEDGF integ inh	Tn7 DDE FP	UHRF1 MBD2 ctr	Tn6 DDE FP	MBD2 inh	TDP2 absorb
CC(=O)Nc1ccc(S(=O)(=O)NCc2ccc3[nH]c(C)cc3c2)cc1	4.0	1.3	-3.0	-5.7	-5.5	8.6
O=C(OCC#CCSc1nnc(-c2ccccc2Cl)o1)c1ccc(F)cc1	1.3	4.6	-1.3	-1.7	0.7	8.2
CCCCNC(=O)C[C@H]1C[C@@]2(C(=O)OC)C(=C[C@H](C(C)C)O[C@@H]2C2CC2)N(Cc2ccccc2)C1=O	-2.0	6.7	24.2*	-4.8	4.2	3.5
CCn1cc(C2C(C(=O)Nc3cc(C)ccn3)=C(C)NC3=C2C(=O)CC(C)(C)C3)c(C)n1 (centres undefined)	-2.5	4.2	26.0*	3.8	12.9	1.2
CC(C)(C)OC(=O)N1CCC(CNC(=O)c2cccs2)CC1	1.5	0.5	15.1	-5.7	-0.6	5.8
O=C(O)CCCNc1n[nH]c(=O)[nH]c1=O	0.7	-6.9	25.6*	4.1	1.4	-7.8
COc1ccc(CCNC(=O)CCNC(=O)c2ccc(Cl)cc2)cc1OC	1.9	2.2	5.5	-12.2	2.7	4.0
CCCCOCCCNC(=O)C[C@H]1C[C@@]2(C(=O)OC)C(=C[C@H](COCc3ccccc3)O[C@@H]2C)N(CCC2=CCCCC2)C1=O	-2.2	3.6	-1.8	-3.3	2.6	-4.2
CC1(C)CC(=O)C=C(NC2=CC3OC(c4ccccc4)OCC3OC2=O)C1 (centres undefined)	-1.8	6.2	22.2*	3.6	-0.3	0.4
CCCOc1ccc(C(=O)N/N=C/c2ccc(-c3ccc(S(=O)(=O)Nc4ncccn4)cc3)o2)cc1	1.7	-7.8	70.1*	0.4	0.2	-4.4
C[C@@H]1CN([C@@H](C)CO)C(=O)CCCn2nncc2CO[C@@H]1CN(C)C(=O)Nc1ccccc1C(F)(F)F	-3.9	-3.0	21.8*	0.5	-1.3	-10.9
CCCC#Cc1cnc2c(c1)C(=O)N([C@H](C)CO)C[C@H](C)[C@@H](CN(C)C(=O)CCN1CCCCC1)O2	4.3	-12.1	24.4*	2.5	11.8	-12.0
Cc1ccc(NC(=O)/C(=C/c2ccncc2)NC(=O)c2ccccc2)cc1	0.8	-6.2	-2.0	1.2	0.7	8.2
C/C(=N/NC(=O)C1CC1(c1ccccc1)c1ccccc1)c1cccs1 (centres undefined)	3.0	1.2	-4.0	-6.0	-1.0	11.4
